For 15 molecules, Activity and EC50 results are on record in ChEMBL document CHEMBL6078650, “A Phenotypic High-Throughput Screen Identifies Small Molecule Modulators of Endogenous RGS10 in BV-2 Cells” (J Med Chem, 2024).

Assay [1] can be described thus: Induction of RGS10 expression in mouse single close BV-2 cells assessed as RGS10 protein level by measuring luminescence signal measured after 24 hrs by Nano-Glo HiBit Lytic detection assay. The format is functional. Details: concentration or dose not given beside the values. The essentials: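 BV-2-RGS10-HiBiT single-clone cells (CRISPR HiBiT tag at RGS10 C-terminus) in phenol red-free DMEM, 10% ultralow IgG FBS; IFNγ 10 ng/mL final plus compound 1–100 μM, 24 h, 37 °C. GF-AFC viability fluorescence (390/505) read first, then Nano-Glo HiBiT lytic luminescence (LgBiT 1:100, substrate 1:50); RLU/RFU expressed as % of IFNγ alone; 4 independent experiments in triplicate.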

A short description of assay [2]: (§1) Reversal of LPS-induced RGS10 silencing in mouse single close BV-2 cells assessed as RGS10 protein level by measuring LPS response measured after 24 hrs by Nano-Glo HiBit Lytic detection assay. The format is functional. The arrangement: concentration or dose not given beside the values. An outline of the steps:
(§2)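 HiBiT-knock-in BV-2 single clone exposed to LPS at 10 ng/mL final for 24 h at 37 °C in phenol red-free assay medium; RGS10-HiBiT measured by Nano-Glo HiBiT lytic detection (LgBiT 1:100, substrate 1:50), luminescence read after 15 min at room temperature.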

Assay [3] in a line: Reversal of IFNgamma-induced RGS10 silencing in mouse single close BV-2 cells assessed as IFN response measured after 24 hrs by Nano-Glo HiBit Lytic detection assay relative to control. It is filed as functional. Details: concentration or dose not given beside the values. The essentials:
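HiBiT-tagged BV-2-RGS10 clone treated with compound at 20 μM plus IFNγ 10 ng/mL for 24 h at 37 °C; viability by GF-AFC fluorescence, then HiBiT lytic luminescence; signal normalized RLU/RFU, expressed as % of IFNγ-alone signal; four independent experiments in triplicate, one-way ANOVA with Dunnett's test.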

For assay [4], the system named is BV-2. Described as §1. It is filed as functional. Details: concentration or dose not given beside the values. The essentials:
as §2

Assay [5] in a line: Reversal of IFNgamma-induced RGS10 silencing in mouse single close BV-2 cells assessed as RGS10 protein level by measuring luminescence signal measured after 24 hrs by Nano-Glo HiBit Lytic detection assay. The following applies: BV-2, 24 h.
Assay [6] has as its system BV-2. The experiment in a line: Reversal of IFNgamma-induced inflammatory gene expression in mouse single close BV-2 cells assessed as reversal of TNFalpha expression at 20 uM measured after 24 hrs by qRT-PCR analysis. It is filed as functional, cell-based. An outline of the steps: (§3)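 BV-2 cells treated 24 h with IFNγ 10 ng/mL with or without compound at 20 μM; iNOS, COX-2 and TNFα mRNA measured by one-step qRT-PCR (100 ng RNA template, 0.4 μM primers, 40 cycles), Cq read each cycle.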

In assay [7] the test system is BV-2. The experiment in a line: Reversal of IFNgamma-induced inflammatory gene expression in mouse single close BV-2 cells assessed as reversal of iNOS expression at 20 uM measured after 24 hrs by qRT-PCR analysis. The format is functional, cell-based. The essentials:
as §3

Assay [8] concerns BV-2. The experiment in a line: Reversal of IFNgamma-induced RGS10 silencing in mouse single close BV-2 cells assessed as suppression of RGS10 protein level at 20 uM measured after 24 hrs by Western blot analysis. The format is functional, cell-based. An outline of the steps:
(§4)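 Parental BV-2 cells, IFNγ 10 ng/mL with compound 20 μM for 24 h or 48 h; lysates in Tris/NaCl/Triton/SDS buffer with protease inhibitors, equal protein on 12% SDS-PAGE, goat anti-RGS10 (1:1,000) with β-actin or GAPDH loading control, infrared secondary detection; four independent experiments in duplicate.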

Assay [9] relates to BV-2. The experiment in a line: Reversal of IFNgamma-induced inflammatory gene expression in mouse single close BV-2 cells assessed as reversal of COX-2 expression at 20 uM measured after 24 hrs by qRT-PCR analysis. It is filed as functional, cell-based. An outline of the steps: as §3
The test system of assay [10] is BV-2. The experiment in a line: Reversal of IFNgamma-induced RGS10 silencing in mouse single close BV-2 cells assessed as increase in of RGS10 mRNA level measured after 24 hrs by qRT-PCR analysis. It is filed as functional, cell-based. The conditions noted are these: dose 0.5-20 µM. An outline of the steps:
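Parental BV-2 cells given IFNγ 10 ng/mL for 24 h with compound 0.5–20 μM; RGS10 mRNA by one-step qRT-PCR (100 ng RNA, 0.4 μM primers; RT 55 °C 10 min, 40 cycles 95 °C/60 °C), Cq values with melt curve.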

Assay [11] concerns BV-2. The experiment in a line: Reversal of IFNgamma-induced RGS10 silencing in mouse single close BV-2 cells assessed as suppression of RGS10 protein level at 20 uM measured after 48 hrs by Western blot analysis. It is filed as functional, cell-based. An outline of the steps: as §4

The source made the active and inactive calls. The calls are words filed in the database; no cut-off is given here.

Consider `CCOc1ccc(-c2nc(C3CC(=O)N(c4ccc(C)cc4)C3)no2)cc1` (centres undefined), for which the Activity in [1] came to 85.6%; in assay [2], 104.7%; in assay [3] it was 97.4%.
Consider `O=C(Nc1ccc(F)cc1)c1cc2n(n1)CC(c1ccc3c(c1)OCO3)OC2` (centres undefined), for which the Activity in assay [1] is 113.8%; in [2], 105.3%; in [3], 123.2%.
Turning to `COc1cccc(CNC(=O)c2ccc3c(Cl)c4c(nc3c2)CCCC4)c1`, the Activity is recorded as 104.6% in assay [1], 97.4% in [2] and 141.3% in assay [3].
`Cc1ccc(-n2c(=O)c3c(cc(C)n3C)n(CC(=O)Nc3ccc(Br)cc3F)c2=O)cc1`: the values for the Activity in assay [1] and in assay [3] were 156.8% and 90.1%, respectively. Also, the outcome in the assay with BV-2 [4] was inactive.
Regarding `O=C(CN1C(=O)NC(c2ccc(Cl)cc2)C2=C1COC2=O)Nc1ccc(F)c(F)c1` (centres undefined), the EC50 in assay [5] amounted to 23.5 µM. In addition, the outcome in the assay on BV-2 [6] and with BV-2 [8] was inactive. Moreover, the result in the assay on BV-2 [7] was Active. Moreover, the Activity worked out at 69.6% in assay [1], 84.1% in [2] and 171.6% in assay [3].
`COc1ccc(C2NC(=O)N(CC(=O)N3CCCCCC3)C3=C2C(=O)OC3)cc1` (centres undefined): the Activity in assay [1] came out at 104.8%; in assay [2], 87.4%; in assay [3] it was 102.4%.
In the case of `CCNc1ncnc2sc3c(c12)CCN(Cc1ccncc1)C3`, the Activity in assay [1] was found to be 97.1%; in assay [2], 89.5%; in assay [3], 94%.
`O=C(CN1C(=O)NC(c2ccc(Cl)cc2)C2=C1COC2=O)Nc1cc(F)cc(F)c1` (centres undefined): the EC50 in [5] turned out to be 31.2 µM. Besides, the result with BV-2 [6] and in the assay on BV-2 [8] was inactive. Moreover, the result in the assay with BV-2 [7] was Active. The Activity is reported as 56.8% in [1], 80.4% in [2] and 186.7% in assay [3].
On to `CCc1cc(-c2csc(S(=O)(=O)Nc3ccc(C)cc3Br)c2)on1`, for which the EC50 in assay [5] came to 33.6 µM. Also, the result in the assay on BV-2 [9], in the assay on BV-2 [7] and in the assay on BV-2 [11] was Active. In addition, the outcome in the assay on BV-2 [6] and with BV-2 [8] was inactive. The Activity result in the assay on BV-2 [10] was “Dose-dependent-effect; Significant Reversal Achieved At > 5 Um”; in [1] it was 76.8%; in assay [2] it was 104.1%; in [3], 206.2%.
Regarding `COCCOC1CCN(C(=O)Nc2ccc(C(=O)OC)cc2)CC1`, the Activity in assay [1] turned out to be 101.2%; in assay [2] it was 121.7%; in [3], 106.7%.
The corresponding values for `Cc1cccc(-n2c(=O)c3c(cc(C)n3C)n(CC(=O)Nc3ccc(C(F)(F)F)cc3)c2=O)c1` are 95.9%, 113.8% and 145.1%.
For the molecule `Cc1cc(C)c2c(=O)cc(CN(Cc3ccccc3)Cc3ccco3)[nH]c2c1`, in assay [5], the EC50 was 13.8 µM. Also, the outcome in the assay with BV-2 [9] and in the assay on BV-2 [7] was Active. Further, the result in the assay with BV-2 [6] and in the assay with BV-2 [8] was inactive. In addition, the Activity in assay [1] is reported as 98.5%; in assay [2], 92.8%; in assay [3], 230.6%.
`Cc1cc(C)cc(Nc2nc(C)cc(=O)n2CC(=O)Nc2cccc(C#N)c2)c1`: the values for the Activity in [1], in [2] and in assay [3] were 116.1%, 105.8% and 102.4%, respectively.
Consider `Cc1oc(-c2ccc(Cl)cc2)nc1CN1CCCC(C(=O)N2CCN(C(=O)c3ccco3)CC2)C1` (centres undefined), for which the concentration for a half-maximal effect (EC50) in [5] amounted to 78.8 µM. Besides, the result in the assay on BV-2 [6] and in the assay on BV-2 [8] was inactive. In addition, the result in the assay with BV-2 [7] was Active. The Activity in [1] stood at 101.8%; in [2], 116.9%; in assay [3], 172.8%.
On to `CC1=NS(=O)(=O)N(C)C=C1C(=O)OCc1nc(-c2cccc(F)c2)no1`, for which the results for the Activity in assay [1], in [2] and in [3] were 78.9%, 90.3% and 94.3%, respectively.
